High-throughput results deposited in PubChem BioAssay by Sanford-Burnham Center for Chemical Genomics.
Compounds with a hit are over-represented: about 3.3% of the library has one in this group of screens.
SENP7 inh = blocks the human protease SENP7; recombinant SENP7, Z-RLRGG-aminoluciferin luminescence, 40 min; inhibition, % at 5 µM; 330,000 compounds, 1.5% hits; AID 434973;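 active = inhibition above about 50% at the single test dose, limit read from the data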;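 note: plate controls were DMSO with enzyme for no effect and no enzyme buffer wells for full effect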
SENP6 block = SENP6 protease inhibition | Q9GZR1 | 330,000 compounds, 1.8% hits | Recombinant SENP6 catalytic domain, aminoluciferin luminescence | inhibition, % at 10 µM;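 active = inhibition above about 50% at the single tested dose, limit read from the data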;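 note: plate controls were DMSO wells with enzyme for no effect and DMSO wells lacking enzyme for full effect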
Target sequence (Q9GZR1 628-1112 limits assumed): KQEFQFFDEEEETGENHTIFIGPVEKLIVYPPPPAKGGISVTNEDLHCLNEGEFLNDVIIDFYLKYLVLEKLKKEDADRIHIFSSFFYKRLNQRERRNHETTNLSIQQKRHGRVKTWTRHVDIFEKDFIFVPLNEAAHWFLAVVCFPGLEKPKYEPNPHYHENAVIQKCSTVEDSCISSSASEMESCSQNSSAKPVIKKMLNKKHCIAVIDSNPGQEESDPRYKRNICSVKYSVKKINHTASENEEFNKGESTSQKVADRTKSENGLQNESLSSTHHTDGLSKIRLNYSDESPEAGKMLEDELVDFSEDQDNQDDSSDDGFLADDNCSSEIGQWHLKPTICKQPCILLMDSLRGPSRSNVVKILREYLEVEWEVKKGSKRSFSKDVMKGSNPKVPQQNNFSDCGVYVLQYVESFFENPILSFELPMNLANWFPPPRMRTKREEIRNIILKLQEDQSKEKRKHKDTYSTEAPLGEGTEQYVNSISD
SENP1 FRET inh = inhibitors of human SENP1 SUMO protease catalytic domain; Q9P0U3; recombinant SENP1 catalytic domain, CyPet-SUMO1-YPet FRET cleavage; inhibition, % at 10 µM; 360,000 compounds, 0.21% hits;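 active = inhibition at least 30% at 10 µM, raw YFP signal under a set limit, fluorescence ratio 0.5 to 1.5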;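 note: 0% = enzyme with DMSO and 100% = no enzyme wells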
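Compound: 10 µM single point, 0.5% DMSO; Test system: hSENP1 catalytic domain, recombinant; Timing: 50 min reaction at room temperature; Technique: FRET, CFP and YFP emission; Control set: no-enzyme wells low, DMSO-plus-enzyme wells high control.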
CendR NRP1 mod = modulators of CendR peptide binding to human neuropilin-1; O14786; FAM-RPARPAR peptide binding to NRP-1, fluorescence polarization; inhibition, % at 25 µM; 360,000 compounds, 0.85% hits;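 active = inhibition or corrected inhibition above about 18%, plus a signal ratio from 0.5 to 1.5, limit read from the data, passing the limit was not always enough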
SENP8 block-1 = SENP8 (human) protease inhibition. 360,000 compounds, 0.64% hits. recombinant SENP8, Nedd8 substrate fluorescence. inhibition, % at 20 µM; in the data active = inhibition mostly above about 40%, no sharp cut-off; inactive = mostly below about 27%
SENP8 block-2 = inhibitors of human SENP8 protease; Q96LD8; purified SENP8, Z-RLRGG-aminoluciferin cleavage, luminescence; inhibition, % at 10 µM; 330,000 compounds, 1.2% hits; AID 2540; in the data active = inhibition above about 50%
SENP8 confirm = confirmation of human SENP8 protease inhibitors. 6,200 compounds, 40% hits. inhibition, % at 12.5 µM. shares compounds with SENP7 inh. AID 488912. Recombinant SENP8, Z-RLRGG-aminoluciferin luminescence, 60 min;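 active = mean inhibition across replicates above about 50%, limit read from the data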
SENP6 conf = human SENP6 inhibition, confirmed | shares compounds with SENP7 inh | recombinant SENP6, Z-RLRGG-aminoluciferin luminescence | inhibition, % at 12.5 µM | 6,200 compounds, 58% hits
SENP7 confirm = confirmation of human SENP7 protease inhibitors | shares compounds with SENP7 inh | recombinant SENP7, Z-RLRGG-aminoluciferin luminescence, 40 min | inhibition, % at 12.5 µM | 6,200 compounds, 69% hits
Casp3 select = selectivity test for SENP inhibitors: human caspase-3 inhibition; shares compounds with SENP7 inh; purified caspase-3, Z-DEVD-aminoluciferin luminescence, 60 min; 6,200 compounds, 60% hits; inhibition, % at 12.5 µM;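 active = mean inhibition above about 50%, limit read from the data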;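 note: plate controls were enzyme with DMSO for no effect and wells without caspase-3 for full effect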
SENP luc ctr = counter-screen for SENP inhibitors: luminescence interference; AID 488919; shares compounds with SENP7 inh; 6,200 compounds, 39% hits; Pre-incubated SENP8/Z-RLRGG-aminoluciferin, luciferase luminescence interference; inhibition, % at 12.5 µM;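 active = mean inhibition above about 50% when retested at one dose, limit read from the data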;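 note: plate controls were DMSO wells with completed reaction for no effect and substrate without enzyme for full effect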
* hit, by the source's call; i = inactive; . = no result shown.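 Rule for the calls, unless noted: active = mean inhibition above about 50% in the one-dose retest (limit read from the data); inactive = the rest.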

SMILES | SENP7 inh | SENP6 block | SENP1 FRET inh | CendR NRP1 mod | SENP8 block-1 | SENP8 block-2 | SENP8 confirm | SENP6 conf | SENP7 confirm | Casp3 select | SENP luc ctr
O=C(Nc1cccc(O)c1)c1cccc(C(=O)Nc2cccc(O)c2)c1 | 9 | 4 | 1 | 5 | 9 | -8 | . | . | . | . | .
c1ccc(Cn2c(-c3ccco3)nc3nc4ccccc4nc32)cc1 | 52* | 89* | -40 | -44 | i | 75* | 22 | 82* | 96* | 82* | 8
Nc1[nH]c(C(=O)c2ccccc2)c(-c2ccc(Cl)cc2Cl)c1C(=O)c1ccc(Br)cc1 | . | . | -6 | -13 | 14 | . | . | . | . | . | .
O=C1/C(=C/c2ccco2)Cc2ccccc21 | 2 | 66* | -10 | -4 | -34 | 33 | 48 | 67* | 90* | 72* | 29
CC[C@@H]1CCCCc2ccccc2[C@H](C(=O)C[C@H](O)CC(C)=O)OC1=O | 6 | -26 | 2 | 0 | 13 | -8 | . | . | . | . | .
CC(C)NC(=O)C1(C)CCN1C(=O)c1ccc(F)c(Cl)c1 (configuration not stated) | . | . | 0 | 11 | 0 | . | . | . | . | . | .
COc1ccc(OCc2nc3ccccc3[nH]2)cc1 | 29 | 72* | 1 | 8 | 13 | 72* | 39 | 76* | 94* | 90* | 80*
Cc1ccccc1N(C=O)c1ccccc1C | . | . | 1 | 12 | 9 | . | . | . | . | . | .
CN1CCN(C(=O)c2ccc(-c3cccs3)s2)CC1 | 9 | 6 | -10 | -2 | -478 | 1 | . | . | . | . | .
CCSc1nnc(NC(=O)c2cccs2)s1 | 2 | -2 | -1 | -4 | -41 | -17 | . | . | . | . | .
CC1=NN(C(N)=S)C(=O)C1N=Nc1ccc(F)cc1 (configuration not stated) | 80* | 88* | 3 | -6 | 18 | 79* | 32 | 38 | 40 | 54* | 5
CCOC(=O)Cc1ccc2sc(-c3ccccc3)nc2c1 | 99* | 97* | 2 | 6 | 3 | 95* | 98* | 99* | 102* | 97* | 92*
Cc1cc(C(=O)COC(=O)c2ccccc2O)c(C)n1Cc1cccs1 | 95* | 92* | 0 | 10 | -8 | 93* | 93* | 98* | 101* | 93* | 51*
COC(=O)[C@@]1(Cc2ccc(F)cc2)[C@H]2c3cc(C(=O)N(C)C)n(CCc4c[nH]c5ccc(O)cc45)c3C[C@H]2CN1C(=O)c1ccccc1 | . | . | -7 | -3 | 2 | . | . | . | . | . | .
Nc1nc(Nc2ccccc2)nc2ccccc12 | 97* | 94* | 3 | 8 | 18 | 91* | 97* | 98* | 103* | 97* | 96*
CC1CCCN(c2ncnc3c2cnn3-c2ccccc2)C1 (configuration not stated) | 42 | 64* | -4 | -10 | 0 | 62* | 4 | 40 | 68* | 43 | 53*
CC1CCN(C(=O)c2ccc(N3CCOCC3)c([N+](=O)[O-])c2)CC1 | 9 | -4 | 0 | -7 | 31 | 0 | . | . | . | . | .
Cc1ccc(S(=O)(=O)NC(=O)NC2=NC(C)(C)N(c3ccc(Cl)c(Cl)c3)C(N)=N2)cc1 | . | . | 0 | 6 | 7 | . | . | . | . | . | .
Oc1ccccc1-c1cc(-c2ccccc2)n[nH]1 | 94* | 95* | 4 | -8 | 18 | 93* | 95* | 96* | 101* | 74* | 89*
O=C1C(=Cc2ccc(F)cc2)Cc2ccccc21 | . | . | -2 | 2 | 20 | . | . | . | . | . | .
